Measurements from ChEMBL document CHEMBL1138567, “Regioselective synthesis and antimicrobial screening of novel ketocarbazolodispiropyrrolidine derivatives” (2009).

Assays:
Assay type in all cases: functional
Settings in all cases: read-out: IZ
[1] = test system: Proteus vulgaris; experiment: Antimicrobial activity against Proteus vulgaris at 75 ug/ml after 24 hrs by agar diffusion method
Outline: (§1)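 Agar well diffusion: petri plates (9 cm) with about 9 ml nutrient agar, seeded with the test organism. Wells cut with a cork borer and loaded with test compound at 25, 50, 75 or 100 per ml; tetracycline as control. Incubated 37 °C for 24 h; average inhibition-zone diameter around wells measured (mm).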

[2] = test system: Proteus vulgaris; experiment: Antimicrobial activity against Proteus vulgaris at 100 ug/ml after 24 hrs by agar diffusion method; outline: as §1
[3] = test system: Proteus mirabilis; experiment: Antimicrobial activity against Proteus mirabilis at 100 ug/ml after 24 hrs by agar diffusion method; outline: as §1
[4] = test system: Staphylococcus aureus; experiment: Antimicrobial activity against Staphylococcus aureus at 75 ug/ml after 24 hrs by agar diffusion method; outline: as §1
[5] = test system: Salmonella enterica subsp. enterica serovar Typhi str. CT18; experiment: Antimicrobial activity against Salmonella typhi at 50 ug/ml after 24 hrs by agar diffusion method
Outline: (§2)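 Agar well diffusion: about 9 ml nutrient agar in 9 cm Petri plates, seeded with the test organism. Wells cut with a cork borer and loaded with test compound at 25–100 per ml; tetracycline as control. Plates incubated 24 h at 37 °C. Read-out is the average diameter of the inhibition zone around each well, in mm.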

[6] = test system: Proteus mirabilis; experiment: Antimicrobial activity against Proteus mirabilis at 75 ug/ml after 24 hrs by agar diffusion method; outline: as §1
[7] = test system: Salmonella enterica subsp. enterica serovar Typhi str. CT18; experiment: Antimicrobial activity against Salmonella typhi at 100 ug/ml after 24 hrs by agar diffusion method; outline: as §2
[8] = test system: Staphylococcus aureus; experiment: Antimicrobial activity against Staphylococcus aureus at 100 ug/ml after 24 hrs by agar diffusion method; outline: as §1
[9] = test system: Proteus mirabilis; experiment: Antimicrobial activity against Proteus mirabilis at 50 ug/ml after 24 hrs by agar diffusion method; outline: as §1
[10] = test system: Proteus vulgaris; experiment: Antimicrobial activity against Proteus vulgaris at 50 ug/ml after 24 hrs by agar diffusion method; outline: as §1
[11] = test system: Proteus vulgaris; experiment: Antimicrobial activity against Proteus vulgaris at 25 ug/ml after 24 hrs by agar diffusion method; outline: as §1
[12] = test system: Salmonella enterica subsp. enterica serovar Typhi str. CT18; experiment: Antimicrobial activity against Salmonella typhi at 75 ug/ml after 24 hrs by agar diffusion method; outline: as §2
[13] = test system: Proteus mirabilis; experiment: Antimicrobial activity against Proteus mirabilis at 25 ug/ml after 24 hrs by agar diffusion method; outline: as §1
[14] = test system: Staphylococcus aureus; experiment: Antimicrobial activity against Staphylococcus aureus at 50 ug/ml after 24 hrs by agar diffusion method; outline: as §1
[15] = test system: Staphylococcus aureus; experiment: Antimicrobial activity against Staphylococcus aureus at 25 ug/ml after 24 hrs by agar diffusion method; outline: as §1
[16] = test system: Salmonella enterica subsp. enterica serovar Typhi str. CT18; experiment: Antimicrobial activity against Salmonella typhi at 25 ug/ml after 24 hrs by agar diffusion method; outline: as §2

Structure (SMILES) | zone of inhibition at 75 µg/mL [1] [mm] | zone of inhibition at 100 µg/mL [2] [mm] | zone of inhibition at 100 µg/mL [3] [mm] | zone of inhibition at 75 µg/mL [4] [mm] | zone of inhibition at 50 µg/mL [5] [mm] | zone of inhibition at 75 µg/mL [6] [mm] | zone of inhibition at 100 µg/mL [7] [mm] | zone of inhibition at 100 µg/mL [8] [mm] | zone of inhibition at 50 µg/mL [9] [mm] | zone of inhibition at 50 µg/mL [10] [mm] | zone of inhibition at 25 µg/mL [11] [mm] | zone of inhibition at 75 µg/mL [12] [mm] | zone of inhibition at 25 µg/mL [13] [mm] | zone of inhibition at 50 µg/mL [14] [mm] | zone of inhibition at 25 µg/mL [15] [mm] | zone of inhibition at 25 µg/mL [16] [mm]
CN1C[C@@H](c2ccc(Br)cc2)[C@@]2(CCc3c([nH]c4ccccc34)C2=O)C12C(=O)c1ccccc1C2=O | 16 | 18 | 16 | 19 | 9 | 14 | 19 | 21 | 11 | 13 | 9 | 18 | 9 | 12 | – | –
CN1C[C@@H](c2ccc(Cl)cc2)[C@@]2(CCc3c([nH]c4ccccc34)C2=O)C12C(=O)c1ccccc1C2=O | 18 | 24 | 23 | 16 | 13 | 14 | 19 | 19 | 9 | 14 | – | 16 | – | 11 | 9 | 9
CN1C[C@@H](c2ccc([N+](=O)[O-])cc2)[C@@]2(CCc3c([nH]c4ccccc34)C2=O)[C@]12C(=O)Nc1ccccc12 | 18 | 22 | 20 | 14 | 16 | 16 | 22 | 20 | 13 | 13 | 9 | 18 | 12 | 11 | – | 9
Cc1ccc([C@@H]2CN(C)C3(C(=O)c4ccccc4C3=O)[C@]23CCc2c([nH]c4ccccc24)C3=O)cc1 | 9 | 12 | 18 | 18 | 9 | 14 | 16 | 21 | 11 | – | – | 14 | 9 | 14 | 9 | –
CN1C[C@@H](c2ccc([N+](=O)[O-])cc2)[C@@]2(CCc3c([nH]c4ccccc34)C2=O)C12C(=O)c1ccccc1C2=O | 18 | 18 | 21 | 18 | 11 | 18 | 18 | 18 | 13 | 17 | 12 | 13 | 9 | 14 | 11 | 9
Cc1ccc([C@@H]2CN(C)[C@@]3(C(=O)c4cccc5cccc3c45)[C@]23CCc2c([nH]c4ccccc24)C3=O)cc1 | 16 | 20 | 21 | 23 | 15 | 18 | 29 | 27 | 14 | 14 | 11 | 21 | 11 | 18 | 14 | 12
CN1C[C@@H](c2ccc(Cl)cc2)[C@@]2(CCc3c([nH]c4ccccc34)C2=O)[C@]12C(=O)c1cccc3cccc2c13 | 24 | > 40 | 36 | 22 | 16 | 24 | 31 | 34 | 16 | 18 | 19 | 21 | 12 | 18 | 14 | 13
CN1C[C@@H](c2ccc(Br)cc2)[C@@]2(CCc3c([nH]c4ccccc34)C2=O)[C@]12C(=O)Nc1ccccc12 | 18 | 21 | 18 | 18 | 9 | 16 | 16 | 22 | 14 | 14 | 11 | 13 | 11 | 15 | 11 | –
CN1C[C@@H](c2ccccc2)[C@@]2(CCc3c([nH]c4ccccc34)C2=O)C12C(=O)c1ccccc1C2=O | 18 | 21 | 15 | 16 | 13 | 13 | 18 | 20 | 9 | 15 | 11 | 14 | – | 14 | – | 9
COc1ccc([C@@H]2CN(C)C3(C(=O)c4ccccc4C3=O)[C@]23CCc2c([nH]c4ccccc24)C3=O)cc1 | 16 | 21 | 20 | 15 | 11 | 17 | 21 | 20 | 15 | 15 | 13 | 16 | 13 | 13 | 9 | –
CN1C[C@@H](c2ccccc2)[C@@]2(CCc3c([nH]c4ccccc34)C2=O)[C@]12C(=O)c1cccc3cccc2c13 | 18 | 21 | 32 | 21 | 14 | 22 | 28 | 26 | 13 | 14 | – | 20 | 11 | 19 | 14 | 11
CN1C[C@@H](c2ccc(Br)cc2)[C@@]2(CCc3c([nH]c4ccccc34)C2=O)[C@]12C(=O)c1cccc3cccc2c13 | 20 | 22 | 22 | 18 | 14 | 18 | 30 | 22 | 15 | 16 | 12 | 21 | 13 | 14 | 11 | 9
COc1ccc([C@@H]2CN(C)[C@@]3(C(=O)c4cccc5cccc3c45)[C@]23CCc2c([nH]c4ccccc24)C3=O)cc1 | 13 | 17 | 22 | 21 | 15 | 20 | 26 | 30 | 16 | 12 | 9 | 18 | 14 | 16 | 9 | 13
